Laboratory results published in ChEMBL document CHEMBL5724801, “EUbOPEN Chemogenomics Library - Multiplex” (2024).
“And” between values parts separate entries of the source, which are not always exact repeats. Identical values can stand only once.

Tested on: HEK-293T
Assay: Multiplex assay against HEK293T
Format: toxicity, cell-based
Settings: human
Procedure, shortened: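 On a CQ1 microscope at 37°C and 5% CO2, live cells were imaged after compound addition. They had been stained at seeding with Hoechst33342, BioTracker Green Microtubule Cytoskeleton Dye, MitoTracker Red and Annexin V Alexa Fluor 680. CellPathfinder machine-learning gating assigned cells to Hoechst high-intensity objects or normal cells, normal cells to healthy, pyknosed or fragmented nuclei, and pyknosed cells to mitotic or apoptotic. Tubulin, mitochondrial-mass and membrane-permeability phenotypes are per cents of healthy-nucleus cells.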

[1] = 12 h, 1 µM, compound concentration 1 uM
[2] = 12 h, 10 µM, compound concentration 10 uM
[3] = 24 h, 1 µM, compound concentration 1 uM
[4] = 24 h, 10 µM, compound concentration 10 uM
[5] = 48 h, 1 µM, compound concentration 1 uM
[6] = 48 h, 10 µM, compound concentration 10 uM

CN(C)C(=O)Cn1cc(-c2ccc(-c3cncc4ccccc34)cc2)cn1
Population Apoptotic (%) [1]: 52% and 40% | Population Fragmented Nuclei (%) [1]: 5% and 4% | Population Healthy Nuclei (%) [1]: 81% and 80% | Population Hoechst High Intensity Objects (%) [1]: 7% and 2% | Population Membrane Permeable-Phenotype (%) [1]: 0% | Population Mitochondria Different-Phenotype (%) [1]: 50% and 58% | Population Mitotic Cells (%) [1]: 47% and 59% | Population Normal (%) [1]: 92% and 97% | Population Pyknosed Nuclei (%) [1]: 12% and 14% | Population Tubulin-Different-Phenotype (%) [1]: 35% and 23% | Total Cell Count [1]: 411 and 337 | Population Apoptotic (%) [2]: 48% and 69% | Population Fragmented Nuclei (%) [2]: 8% | Population Healthy Nuclei (%) [2]: 73% and 76% | Population Membrane Permeable-Phenotype (%) [2]: 0% | Population Mitochondria Different-Phenotype (%) [2]: 65% and 69% | Population Mitotic Cells (%) [2]: 51% and 30% | Population Normal (%) [2]: 93% and 80% | Population Pyknosed Nuclei (%) [2]: 17% and 15% | Population Tubulin-Different-Phenotype (%) [2]: 47% and 43% | Total Cell Count [2]: 264 and 321 | Population Apoptotic (%) [3]: 47% and 40% | Population Fragmented Nuclei (%) [3]: 10% and 6% | Population Healthy Nuclei (%) [3]: 79% and 82% | Population Hoechst High Intensity Objects (%) [3]: 6% and 7% | Population Membrane Permeable-Phenotype (%) [3]: 0% | Population Mitochondria Different-Phenotype (%) [3]: 38% and 45% | Population Mitotic Cells (%) [3]: 52% and 60% | Population Normal (%) [3]: 93% and 92% | Population Pyknosed Nuclei (%) [3]: 10% | Population Tubulin-Different-Phenotype (%) [3]: 24% and 23% | Total Cell Count [3]: 498 and 355 | Population Apoptotic (%) [4]: 48% and 45% | Population Fragmented Nuclei (%) [4]: 9% and 10% | Population Healthy Nuclei (%) [4]: 75% | Population Hoechst High Intensity Objects (%) [4]: 6% and 14% | Population Membrane Permeable-Phenotype (%) [4]: 0% | Population Mitochondria Different-Phenotype (%) [4]: 65% and 53% | Population Mitotic Cells (%) [4]: 51% and 54% | Population Normal (%) [4]: 93% and 85% | Population Pyknosed Nuclei (%) [4]: 14% and 13% | Population Tubulin-Different-Phenotype (%) [4]: 44% and 30% | Total Cell Count [4]: 283 and 362 | Population Apoptotic (%) [5]: 35% and 60% | Population Fragmented Nuclei (%) [5]: 19% and 11% | Population Healthy Nuclei (%) [5]: 74% and 82% | Population Hoechst High Intensity Objects (%) [5]: 8% and 5% | Population Membrane Permeable-Phenotype (%) [5]: 1% and 0% | Population Mitochondria Different-Phenotype (%) [5]: 40% and 32% | Population Mitotic Cells (%) [5]: 64% and 39% | Population Normal (%) [5]: 91% and 94% | Population Pyknosed Nuclei (%) [5]: 6% and 5% | Population Tubulin-Different-Phenotype (%) [5]: 25% and 17% | Total Cell Count [5]: 554 and 430 | Population Apoptotic (%) [6]: 66% and 59% | Population Fragmented Nuclei (%) [6]: 23% | Population Healthy Nuclei (%) [6]: 63% and 70% | Population Hoechst High Intensity Objects (%) [6]: 11% and 8% | Population Membrane Permeable-Phenotype (%) [6]: 0% | Population Mitochondria Different-Phenotype (%) [6]: 56% and 43% | Population Mitotic Cells (%) [6]: 33% and 40% | Population Normal (%) [6]: 88% and 91% | Population Pyknosed Nuclei (%) [6]: 12% and 6% | Population Tubulin-Different-Phenotype (%) [6]: 30% and 23% | Total Cell Count [6]: 379 and 429
